Results on 30 compounds are retold here after PubChem BioAssay AID522 (The Scripps Research Institute Molecular Screening Center, 2006).

Molecules are shown by their SMILES. The campaign covered roughly 65,000 compounds. About 1,200 (1.8%) were called active. The sample as a whole holds a higher share of actives than the screen did. Unmarked numbers belong to inactive results.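 The calls were made as follows: active = activation above the mean activation of all tested compounds plus 3 SD (cut at about 50% in these data); inactive = the rest.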

The target in this experiment is Steroidogenic factor 1 (Homo sapiens) (UniProt Q13285). As to the kind of experiment: activators of human SF-1, primary screen, cell-based, CHO-K1, Gal4-SF-1 LBD, luciferase luminescence (AID 522). The conditions noted are these: CHO-K1 Gal4-SF-1 LBD luciferase reporter; at 10 µM; stronger effect = higher value; % increase over DMSO SF-1-specific signal. An outline of the steps: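 Compound – one dose, 10 µM compound, 1% DMSO · Test system – transient Gal4-SF-1 LBD reporter, CHO-K1 · Input – 4,000 cells in each well · Read-out basis – percent activation relative to DMSO median and mock-transfected background · Replicates – single measurement per compound · Technique – steady-glow luciferase luminescence, read after 15 min reagent incubation · Timing – 20 h compound treatment, 37 °C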
Sequence of Steroidogenic factor 1 (Homo sapiens) (Q13285 whole entry, looked up, the tested form may be a part): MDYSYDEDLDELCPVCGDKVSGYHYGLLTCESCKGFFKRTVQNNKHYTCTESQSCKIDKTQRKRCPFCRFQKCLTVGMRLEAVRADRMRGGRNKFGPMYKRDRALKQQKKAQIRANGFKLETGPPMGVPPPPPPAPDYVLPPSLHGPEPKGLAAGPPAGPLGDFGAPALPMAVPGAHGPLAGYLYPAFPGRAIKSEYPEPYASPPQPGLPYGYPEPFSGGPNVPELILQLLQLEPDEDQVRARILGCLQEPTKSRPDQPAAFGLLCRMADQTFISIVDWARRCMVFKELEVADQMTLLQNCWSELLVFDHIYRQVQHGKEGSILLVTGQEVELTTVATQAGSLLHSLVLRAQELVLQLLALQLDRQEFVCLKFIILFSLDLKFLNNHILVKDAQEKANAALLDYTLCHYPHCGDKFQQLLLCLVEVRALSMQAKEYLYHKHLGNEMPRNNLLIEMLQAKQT
Background: Reporter assays use an easily measured gene product as a stand-in for the process of interest.
Regarding `COC(=O)[C@H](C(C)C)n1c(C)c(C(C)=O)c(C(C)=O)c1C`, the activation is 5.7%.

On to `N#C/C(=C1\CCCN1)c1nc(-c2ccccc2)cs1`, for which the activation is 30%. As for `CCCCOC(=O)c1[nH]c(C)c(C(=O)OC)c1C`, the activation was 77.7% (active). With `O=C(Nc1ncccn1)c1cccs1` the figure was 18.9%; with `Cc1cccc(C)c1NC(=O)N1CC=C(n2c(=O)[nH]c3ccccc32)CC1`, -7.6%. For `CCc1nnc(NC(=O)CSc2nnc(Cc3ccccc3)n2-c2ccc(OC)cc2)s1`, the activation is -17.5%. On to `O=C(CSc1nc2[nH]ncc2c(=O)n1-c1ccccc1)N1CCCc2ccccc21`, for which the activation is 22.2%. As for `CN(c1ccc(C(=O)NCCC2=CCCCC2)cc1)S(C)(=O)=O`, the figure is 55.4% (active); as for `COc1ccc(CN(C(=O)c2cccs2)c2nccs2)cc1OC`, 7.7%; as for `CCCNC(=O)Nc1ccccc1C(=O)Nc1ccc(OC)cc1`, 7.4%. With `Cc1cc(NC(=O)c2cc(-c3cccs3)on2)nn1Cc1ccc(Cl)cc1` the figure was -2.6%; with `O=C(O)Cc1ccc(NC(=O)c2cccs2)cc1`, -7.4%; with `COc1cc(C2C3C(=O)N(c4ccccc4)C(=O)C3ON2c2ccccc2)ccc1O` (stereo not given), 51.7% (active). As for `COc1ccc(CC(=O)Nc2ccc(-c3nnc(-c4ccc(C)cc4)o3)cc2)cc1`, the figure is -47.6%; as for `O=C(CSc1nnc(-c2ccco2)n1Cc1ccccc1)NC(=O)NCc1ccco1`, -12.1%; as for `CCCCOC(=O)NCN1C(=O)C2C3C=CC(C3)C2C1=O` (stereo not given), -13.3%.

Turning to `COC(=O)Cc1cc(=O)n(-c2nc3ccccc3s2)[nH]1`, the activation was -3%.

Consider `CC(C)Cn1c(CCC(=O)O)ccc1-c1cccs1`, for which the activation was 2.5%. With `O=C(c1cc(-c2ccc(O)cc2)on1)N1CCCc2ccccc21`, the activation was 47.5%. As for `O=S(=O)(c1cccc(-c2nnc(SC(F)F)n2-c2ccccc2)c1)N1CCCCC1`, the figure is 4.3%; as for `Cc1ccc(-c2noc(CN3CCN(Cc4ccccc4)CC3)n2)cc1`, 16.7%; as for `Cc1ccc(OCC(=O)Nc2ccc(-c3nnc(-c4ccco4)o3)cc2)cc1`, 65.5% (active).

Regarding `Cc1ccc(C)c2[nH]c(=O)c(CCNC(=O)CC(C)C)cc12`, the activation was -11.8%. With `COc1ccc(CC(=O)Nc2ccc(-c3nnc(-c4ccccc4)o3)cc2)cc1` the figure was -59.5%; with `CC(=O)OC(C(=O)NC1CCCCC1)c1ccccc1` (stereo not given), -11.8%; with `c1c2c(cc3sc(N4CCCCC4)nc13)OCCO2`, -71.4%.

On to `O=C(Nc1cccc2cccnc12)c1cccc(N2C(=O)CCC2=O)c1`, for which the activation was 9%. As for `CC(C)(C)c1csc(NC2=NS(=O)(=O)c3ccccc32)n1`, the figure is 50.5% (active); as for `CCN(CC)S(=O)(=O)c1cc(C(=O)Nc2ccccn2)ccc1C`, 49.3%.

Take `COc1ccc2nc(NC(=O)c3ccc(Br)s3)sc2c1`: the activation was 72.8% (active).
